# Laboratory results: ChEMBL document CHEMBL5303300, “EUbOPEN Chemogenomics Library - Multiplex” (2023)
# Several values for one entry are separate records, joined by “and”; a condition that tells them apart may be missing. Identical values can stand only once.
# Experiments:
# Assay type in all cases: toxicity, cell-based
# Fibroblast = assay: Multiplex assay against human fibroblast; details: number of replicates 2
# Summary of the method: (§1)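 Imaging took place on a CQ1 microscope at 37°C and 5% CO2 once compound had been added to live cells stained at seeding with Hoechst33342, BioTracker Green Microtubule Cytoskeleton Dye, MitoTracker Red and Annexin V Alexa Fluor 680. CellPathfinder machine-learning gating classed cells as Hoechst high-intensity objects or normal cells, classed normal cells as having healthy, pyknosed or fragmented nuclei, and classed pyknosed cells as mitotic or apoptotic. Tubulin, mitochondrial-mass and membrane-permeability phenotypes are per cents of the healthy-nucleus cells.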
# HEK-293T = assay: Multiplex assay against HEK293T; details: human, number of replicates 2; summary of the method: as §1
# U2OS = assay: Multiplex assay against U2OS; details: human, number of replicates 2; summary of the method: as §1
# [1] = 12 h, 1 µM, compound concentration 1 uM
# [2] = 12 h, 10 µM, compound concentration 10 uM
# [3] = 24 h, 1 µM, compound concentration 1 uM
# [4] = 24 h, 10 µM, compound concentration 10 uM
# [5] = 48 h, 1 µM, compound concentration 1 uM
# [6] = 48 h, 10 µM, compound concentration 10 uM
structure (smiles),measurement,setting,value
CCCCOc1c(C(=O)c2c(F)cc(C)cc2F)c[nH]c2nncc1-2,Population Apoptotic (%),Fibroblast; [1],52% and 40%
same,Population Fragmented Nuclei (%),Fibroblast; [1],11% and 8%
same,Population Healthy Nuclei (%),Fibroblast; [1],61% and 73%
same,Population Hoechst High Intensity Objects (%),Fibroblast; [1],0%
same,Population Membrane Permeable-Phenotype (%),Fibroblast; [1],8% and 5%
same,Population Mitochondria Different-Phenotype (%),Fibroblast; [1],0%
same,Population Mitotic Cells (%),Fibroblast; [1],47% and 60%
same,Population Normal (%),Fibroblast; [1],100%
same,Population Pyknosed Nuclei (%),Fibroblast; [1],27% and 18%
same,Population Tubulin-Different-Phenotype (%),Fibroblast; [1],21% and 12%
same,Total Cell Count,Fibroblast; [1],200 and 276
same,Population Apoptotic (%),Fibroblast; [2],57% and 64%
same,Population Fragmented Nuclei (%),Fibroblast; [2],10% and 8%
same,Population Healthy Nuclei (%),Fibroblast; [2],64% and 57%
same,Population Hoechst High Intensity Objects (%),Fibroblast; [2],0%
same,Population Membrane Permeable-Phenotype (%),Fibroblast; [2],2% and 8%
same,Population Mitochondria Different-Phenotype (%),Fibroblast; [2],1% and 0%
same,Population Mitotic Cells (%),Fibroblast; [2],42% and 35%
same,Population Normal (%),Fibroblast; [2],99%
same,Population Pyknosed Nuclei (%),Fibroblast; [2],25% and 33%
same,Population Tubulin-Different-Phenotype (%),Fibroblast; [2],22% and 19%
same,Total Cell Count,Fibroblast; [2],271 and 238
same,Population Apoptotic (%),Fibroblast; [3],50% and 43%
same,Population Fragmented Nuclei (%),Fibroblast; [3],14% and 7%
same,Population Healthy Nuclei (%),Fibroblast; [3],55% and 66%
same,Population Hoechst High Intensity Objects (%),Fibroblast; [3],0%
same,Population Membrane Permeable-Phenotype (%),Fibroblast; [3],7%
same,Population Mitochondria Different-Phenotype (%),Fibroblast; [3],0% and 1%
same,Population Mitotic Cells (%),Fibroblast; [3],49% and 56%
same,Population Normal (%),Fibroblast; [3],100%
same,Population Pyknosed Nuclei (%),Fibroblast; [3],29% and 25%
same,Population Tubulin-Different-Phenotype (%),Fibroblast; [3],26% and 11%
same,Total Cell Count,Fibroblast; [3],193 and 267
same,Population Apoptotic (%),Fibroblast; [4],81% and 68%
same,Population Fragmented Nuclei (%),Fibroblast; [4],10%
same,Population Healthy Nuclei (%),Fibroblast; [4],64% and 51%
same,Population Hoechst High Intensity Objects (%),Fibroblast; [4],0%
same,Population Membrane Permeable-Phenotype (%),Fibroblast; [4],4%
same,Population Mitochondria Different-Phenotype (%),Fibroblast; [4],1%
same,Population Mitotic Cells (%),Fibroblast; [4],18% and 31%
same,Population Normal (%),Fibroblast; [4],99% and 100%
same,Population Pyknosed Nuclei (%),Fibroblast; [4],25% and 37%
same,Population Tubulin-Different-Phenotype (%),Fibroblast; [4],27% and 18%
same,Total Cell Count,Fibroblast; [4],281 and 247
same,Population Apoptotic (%),Fibroblast; [5],66% and 59%
same,Population Fragmented Nuclei (%),Fibroblast; [5],18% and 9%
same,Population Healthy Nuclei (%),Fibroblast; [5],53% and 64%
same,Population Hoechst High Intensity Objects (%),Fibroblast; [5],1% and 0%
same,Population Membrane Permeable-Phenotype (%),Fibroblast; [5],14% and 11%
same,Population Mitochondria Different-Phenotype (%),Fibroblast; [5],0%
same,Population Mitotic Cells (%),Fibroblast; [5],33% and 40%
same,Population Normal (%),Fibroblast; [5],98% and 100%
same,Population Pyknosed Nuclei (%),Fibroblast; [5],27% and 26%
same,Population Tubulin-Different-Phenotype (%),Fibroblast; [5],38% and 17%
same,Total Cell Count,Fibroblast; [5],197 and 276
same,Population Apoptotic (%),Fibroblast; [6],76% and 77%
same,Population Fragmented Nuclei (%),Fibroblast; [6],11% and 12%
same,Population Healthy Nuclei (%),Fibroblast; [6],46% and 64%
same,Population Hoechst High Intensity Objects (%),Fibroblast; [6],0%
same,Population Mitochondria Different-Phenotype (%),Fibroblast; [6],0% and 1%
same,Population Mitotic Cells (%),Fibroblast; [6],23% and 22%
same,Population Normal (%),Fibroblast; [6],99% and 100%
same,Population Pyknosed Nuclei (%),Fibroblast; [6],42% and 22%
same,Population Tubulin-Different-Phenotype (%),Fibroblast; [6],45% and 39%
same,Total Cell Count,Fibroblast; [6],261 and 279
same,Population Apoptotic (%),HEK-293T; [1],54% and 43%
same,Population Fragmented Nuclei (%),HEK-293T; [1],3% and 2%
same,Population Healthy Nuclei (%),HEK-293T; [1],87% and 86%
same,Population Hoechst High Intensity Objects (%),HEK-293T; [1],7% and 6%
same,Population Membrane Permeable-Phenotype (%),HEK-293T; [1],3% and 4%
same,Population Mitochondria Different-Phenotype (%),HEK-293T; [1],11% and 7%
same,Population Mitotic Cells (%),HEK-293T; [1],45% and 56%
same,Population Normal (%),HEK-293T; [1],92% and 93%
same,Population Pyknosed Nuclei (%),HEK-293T; [1],9% and 11%
same,Population Tubulin-Different-Phenotype (%),HEK-293T; [1],58% and 46%
same,Total Cell Count,HEK-293T; [1],782 and 748
same,Population Apoptotic (%),HEK-293T; [2],50% and 64%
same,Population Fragmented Nuclei (%),HEK-293T; [2],3%
same,Population Healthy Nuclei (%),HEK-293T; [2],85% and 81%
same,Population Hoechst High Intensity Objects (%),HEK-293T; [2],10% and 11%
same,Population Membrane Permeable-Phenotype (%),HEK-293T; [2],7% and 4%
same,Population Mitochondria Different-Phenotype (%),HEK-293T; [2],17%
same,Population Mitotic Cells (%),HEK-293T; [2],50% and 35%
same,Population Normal (%),HEK-293T; [2],89% and 88%
same,Population Pyknosed Nuclei (%),HEK-293T; [2],11% and 14%
same,Population Tubulin-Different-Phenotype (%),HEK-293T; [2],77% and 74%
same,Total Cell Count,HEK-293T; [2],766 and 710
same,Population Apoptotic (%),HEK-293T; [3],34% and 50%
same,Population Fragmented Nuclei (%),HEK-293T; [3],7% and 5%
same,Population Healthy Nuclei (%),HEK-293T; [3],85%
same,Population Hoechst High Intensity Objects (%),HEK-293T; [3],10% and 11%
same,Population Membrane Permeable-Phenotype (%),HEK-293T; [3],1% and 3%
same,Population Mitochondria Different-Phenotype (%),HEK-293T; [3],4% and 5%
same,Population Mitotic Cells (%),HEK-293T; [3],65% and 50%
same,Population Normal (%),HEK-293T; [3],89% and 88%
same,Population Pyknosed Nuclei (%),HEK-293T; [3],7% and 8%
same,Population Tubulin-Different-Phenotype (%),HEK-293T; [3],32% and 46%
same,Total Cell Count,HEK-293T; [3],1018 and 1015
same,Population Apoptotic (%),HEK-293T; [4],59% and 67%
same,Population Fragmented Nuclei (%),HEK-293T; [4],5%
same,Population Healthy Nuclei (%),HEK-293T; [4],82% and 83%
same,Population Hoechst High Intensity Objects (%),HEK-293T; [4],9% and 10%
same,Population Membrane Permeable-Phenotype (%),HEK-293T; [4],3% and 2%
same,Population Mitochondria Different-Phenotype (%),HEK-293T; [4],5%
same,Population Mitotic Cells (%),HEK-293T; [4],40% and 32%
same,Population Normal (%),HEK-293T; [4],90% and 89%
same,Population Pyknosed Nuclei (%),HEK-293T; [4],11%
same,Population Tubulin-Different-Phenotype (%),HEK-293T; [4],57% and 52%
same,Total Cell Count,HEK-293T; [4],954 and 851
same,Population Fragmented Nuclei (%),HEK-293T; [5],17% and 10%
same,Population Healthy Nuclei (%),HEK-293T; [5],79% and 86%
same,Population Hoechst High Intensity Objects (%),HEK-293T; [5],16%
same,Population Membrane Permeable-Phenotype (%),HEK-293T; [5],4% and 2%
same,Population Mitochondria Different-Phenotype (%),HEK-293T; [5],1% and 2%
same,Population Mitotic Cells (%),HEK-293T; [5],88% and 65%
same,Population Normal (%),HEK-293T; [5],83%
same,Population Pyknosed Nuclei (%),HEK-293T; [5],2% and 3%
same,Population Tubulin-Different-Phenotype (%),HEK-293T; [5],24% and 36%
same,Total Cell Count,HEK-293T; [5],1720 and 1259
same,Population Apoptotic (%),HEK-293T; [6],41% and 63%
same,Population Fragmented Nuclei (%),HEK-293T; [6],13% and 10%
same,Population Healthy Nuclei (%),HEK-293T; [6],82% and 86%
same,Population Hoechst High Intensity Objects (%),HEK-293T; [6],12%
same,Population Membrane Permeable-Phenotype (%),HEK-293T; [6],4% and 1%
same,Population Mitochondria Different-Phenotype (%),HEK-293T; [6],4% and 5%
same,Population Mitotic Cells (%),HEK-293T; [6],58% and 36%
same,Population Normal (%),HEK-293T; [6],87%
same,Population Pyknosed Nuclei (%),HEK-293T; [6],3% and 2%
same,Population Tubulin-Different-Phenotype (%),HEK-293T; [6],46% and 47%
same,Total Cell Count,HEK-293T; [6],1114 and 939
same,Population Apoptotic (%),U2OS; [1],54% and 60%
same,Population Healthy Nuclei (%),U2OS; [1],52% and 86%
same,Population Hoechst High Intensity Objects (%),U2OS; [1],0%
same,Population Membrane Permeable-Phenotype (%),U2OS; [1],0% and 3%
same,Population Mitochondria Different-Phenotype (%),U2OS; [1],0% and 1%
same,Population Mitotic Cells (%),U2OS; [1],45% and 40%
same,Population Normal (%),U2OS; [1],100%
same,Population Pyknosed Nuclei (%),U2OS; [1],20% and 9%
same,Population Tubulin-Different-Phenotype (%),U2OS; [1],89% and 86%
same,Population Apoptotic (%),U2OS; [2],42% and 84%
same,Population Fragmented Nuclei (%),U2OS; [2],19% and 8%
same,Population Healthy Nuclei (%),U2OS; [2],29% and 79%
same,Population Hoechst High Intensity Objects (%),U2OS; [2],0%
same,Population Membrane Permeable-Phenotype (%),U2OS; [2],2% and 1%
same,Population Mitochondria Different-Phenotype (%),U2OS; [2],0%
same,Population Normal (%),U2OS; [2],100%
same,Population Tubulin-Different-Phenotype (%),U2OS; [2],73% and 91%
same,Total Cell Count,U2OS; [2],143 and 207
same,Population Apoptotic (%),U2OS; [3],46% and 62%
same,Population Fragmented Nuclei (%),U2OS; [3],10% and 5%
same,Population Healthy Nuclei (%),U2OS; [3],52% and 82%
same,Population Hoechst High Intensity Objects (%),U2OS; [3],0%
same,Population Membrane Permeable-Phenotype (%),U2OS; [3],0% and 1%
same,Population Mitochondria Different-Phenotype (%),U2OS; [3],0%
same,Population Mitotic Cells (%),U2OS; [3],53% and 37%
same,Population Normal (%),U2OS; [3],100%
same,Population Tubulin-Different-Phenotype (%),U2OS; [3],76% and 79%
same,Population Apoptotic (%),U2OS; [4],41% and 66%
same,Population Hoechst High Intensity Objects (%),U2OS; [4],1% and 0%
same,Population Membrane Permeable-Phenotype (%),U2OS; [4],6% and 2%
same,Population Mitochondria Different-Phenotype (%),U2OS; [4],0%
same,Population Mitotic Cells (%),U2OS; [4],58% and 33%
same,Population Normal (%),U2OS; [4],98% and 100%
same,Population Tubulin-Different-Phenotype (%),U2OS; [4],81% and 86%
same,Total Cell Count,U2OS; [4],187 and 205
same,Population Apoptotic (%),U2OS; [5],37% and 67%
same,Population Fragmented Nuclei (%),U2OS; [5],5% and 4%
same,Population Healthy Nuclei (%),U2OS; [5],71% and 88%
same,Population Hoechst High Intensity Objects (%),U2OS; [5],0%
same,Population Membrane Permeable-Phenotype (%),U2OS; [5],4% and 2%
same,Population Mitochondria Different-Phenotype (%),U2OS; [5],4% and 1%
same,Population Mitotic Cells (%),U2OS; [5],62% and 32%
same,Population Normal (%),U2OS; [5],100% and 99%
same,Population Tubulin-Different-Phenotype (%),U2OS; [5],77% and 74%
same,Population Apoptotic (%),U2OS; [6],35% and 75%
same,Population Hoechst High Intensity Objects (%),U2OS; [6],0%
same,Population Membrane Permeable-Phenotype (%),U2OS; [6],7% and 4%
same,Population Mitochondria Different-Phenotype (%),U2OS; [6],0%
same,Population Mitotic Cells (%),U2OS; [6],64% and 24%
same,Population Normal (%),U2OS; [6],100%
same,Population Tubulin-Different-Phenotype (%),U2OS; [6],73% and 77%
same,Total Cell Count,U2OS; [6],291 and 241
